In ChEMBL document CHEMBL3120154, “2-[N-Alkyl(R-phenyl)-aminomethyl]-3-phenyl-7-trifluoromethylquinoxalines as anticancer agents inhibitors of folate enzymes” (Eur J Med Chem, 2014):

Experiments:
Format in all cases: functional
SF-295 = experiment: Cytotoxicity against human SF295 cells at 10^-6 M after 48 hrs by SRB assay; settings: SF-295, 48 h, read-out: GI
Method in brief: (§1)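 Second-stage screen in the 60-cell-line human tumor panel at NCI, over a 5-log range (100, 10, 1, 0.1, 0.01 micromolar). Cells were exposed to drug for 48 h and growth was estimated with a sulforhodamine B protein stain. The value is percent growth inhibition at each concentration.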

COLO 205 = experiment: Cytotoxicity against human COLO205 cells at 10^-5 M after 48 hrs by SRB assay; settings: COLO 205, 48 h, read-out: GI
Method in brief: (§2)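 Run by NCI on its 60-line human tumor cell panel, after a three-cell-line prescreen. Cells were exposed to drug for 48 h over a 5-log range: 100, 10, 1, 0.1 and 0.01 micromolar. Growth was estimated by sulforhodamine B (SRB) protein staining. Percent growth inhibition (I%) was recorded at each concentration relative to untreated control cells.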

SK-OV-3 = experiment: Cytotoxicity against human SKOV3 cells at 10^-6 M after 48 hrs by SRB assay; settings: SK-OV-3, 48 h, read-out: GI; method in brief: as §1
CAKI-1 = experiment: Cytotoxicity against human Caki1 cells at 10^-6 M after 48 hrs by SRB assay; settings: CAKI-1, 48 h, read-out: GI; method in brief: as §2
HT-29 = experiment: Cytotoxicity against human HT-29 cells at 10^-5 M after 48 hrs by SRB assay; settings: HT-29, 48 h, read-out: GI; method in brief: as §2
HOP-92 = experiment: Cytotoxicity against human HOP92 cells at 10^-5 M after 48 hrs by SRB assay; settings: HOP-92, 48 h, read-out: GI; method in brief: as §2
CCRF-CEM = experiment: Cytotoxicity against human CCRF-CEM cells at 10^-6 M after 48 hrs by SRB assay; settings: read-out: GI; method in brief: as §2
IGROV-1 [1] = experiment: Cytotoxicity against human IGROV1 cells at 10^-6 M after 48 hrs by SRB assay; settings: IGROV-1, 48 h, read-out: GI
Method in brief: (§3)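 Run in the NCI 60-cell-line screen after a three-line prescreen. Cells got a 48 h drug exposure; viability/growth was estimated with the sulforhodamine B protein assay. Growth inhibition (I%) was recorded at 100, 10, 1, 0.1 and 0.01 micromolar. Percent growth is relative to untreated control cells, and negative values indicate cell kill.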

NCI-H522 = experiment: Cytotoxicity against human NCI-H522 cells at 10^-5 M after 48 hrs by SRB assay; settings: NCI-H522, 48 h, read-out: GI; method in brief: as §3
HL-60(TB) = experiment: Cytotoxicity against human HL-60(TB) cells at 10^-6 M after 48 hrs by SRB assay; settings: HL-60, 48 h, read-out: GI
Method in brief: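 NCI 60-human-tumour-cell-line screen run over a 5-log dose range (100, 10, 1, 0.1 and 0.01 µM). Cells were exposed to drug for 48 h. Growth was estimated by sulforhodamine B protein staining. Values are percent growth inhibition at each concentration, relative to untreated control cells.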

SK-MEL-5 = experiment: Cytotoxicity against human SK-MEL-5 cells at 10^-5 M after 48 hrs by SRB assay; settings: SK-MEL-5, 48 h, read-out: GI; method in brief: as §1
M14 = experiment: Cytotoxicity against human M14 cells at 10^-5 M after 48 hrs by SRB assay; settings: M14, 48 h, read-out: GI; method in brief: as §3
IGROV-1 [2] = experiment: Cytotoxicity against human IGROV1 cells at 10^-5 M after 48 hrs by SRB assay; settings: IGROV-1, 48 h, read-out: GI; method in brief: as §3
UACC-62 = experiment: Cytotoxicity against human UACC62 cells at 10^-5 M after 48 hrs by SRB assay; settings: UACC-62, 48 h, read-out: GI
BT-549 = experiment: Cytotoxicity against human BT549 cells at 10^-6 M after 48 hrs by SRB assay; settings: BT-549, 48 h, read-out: GI; method in brief: as §2
OVCAR-3 = experiment: Cytotoxicity against human OVCAR3 cells at 10^-5 M after 48 hrs by SRB assay; settings: OVCAR-3, 48 h, read-out: GI; method in brief: as §3
MOLT-4 = experiment: Cytotoxicity against human MOLT4 cells at 10^-5 M after 48 hrs by SRB assay; settings: MOLT-4, 48 h, read-out: GI; method in brief: as §3
A498 = experiment: Cytotoxicity against human A498 cells at 10^-6 M after 48 hrs by SRB assay; settings: A498, 48 h, read-out: GI; method in brief: as §2
SF-539 = experiment: Cytotoxicity against human SF539 cells at 10^-6 M after 48 hrs by SRB assay; settings: SF-539, 48 h, read-out: GI; method in brief: as §1
U-251 = experiment: Cytotoxicity against human U251 cells at 10^-6 M after 48 hrs by SRB assay; settings: U-251, 48 h, read-out: GI
SN12C = experiment: Cytotoxicity against human SN12C cells at 10^-5 M after 48 hrs by SRB assay; settings: read-out: GI
NCI-H322M = experiment: Cytotoxicity against human NCI-H322M cells at 10^-5 M after 48 hrs by SRB assay; settings: read-out: GI; method in brief: as §3
RPMI-8226 = experiment: Cytotoxicity against human RPMI8226 cells at 10^-6 M after 48 hrs by SRB assay; settings: RPMI-8226, 48 h, read-out: GI; method in brief: as §1
SK-MEL-2 = experiment: Cytotoxicity against human SK-MEL-2 cells at 10^-5 M after 48 hrs by SRB assay; settings: SK-MEL-2, 48 h, read-out: GI; method in brief: as §1
HCT-15 = experiment: Cytotoxicity against human HCT15 cells at 10^-5 M after 48 hrs by SRB assay; settings: HCT-15, 48 h, read-out: GI; method in brief: as §2
786-0 = experiment: Cytotoxicity against human 786-0 cells at 10^-5 M after 48 hrs by SRB assay; settings: 786-0, 48 h, read-out: GI; method in brief: as §2
HCT-116 = experiment: Cytotoxicity against human HCT116 cells at 10^-5 M after 48 hrs by SRB assay; settings: HCT-116, 48 h, read-out: GI; method in brief: as §2
ACHN = experiment: Cytotoxicity against human ACHN cells at 10^-6 M after 48 hrs by SRB assay; settings: read-out: GI; method in brief: as §2
RXF 393 [3] = experiment: Cytotoxicity against human RXF393 cells at 10^-6 M after 48 hrs by SRB assay; settings: RXF 393, 48 h, read-out: GI; method in brief: as §1
NCI-H460 [4] = experiment: Cytotoxicity against human NCI-H460 cells at 10^-6 M after 48 hrs by SRB assay; settings: NCI-H460, 48 h, read-out: GI; method in brief: as §3
DU-145 = experiment: Cytotoxicity against human DU145 cells at 10^-6 M after 48 hrs by SRB assay; settings: DU-145, 48 h, read-out: GI; method in brief: as §2
[5] = Cytotoxicity against human OVCAR5 cells at 10^-8 M after 48 hrs by SRB assay; settings: OVCAR-5, 48 h, read-out: GI
NCI-H460 [6] = experiment: Cytotoxicity against human NCI-H460 cells at 10^-7 M after 48 hrs by SRB assay; settings: NCI-H460, 48 h, read-out: GI
RXF 393 [7] = experiment: Cytotoxicity against human RXF393 cells at 10^-7 M after 48 hrs by SRB assay; settings: RXF 393, 48 h, read-out: GI
NCI-H460 [8] = experiment: Cytotoxicity against human NCI-H460 cells at 10^-8 M after 48 hrs by SRB assay; settings: NCI-H460, 48 h, read-out: GI

Row | SMILES | inhibition of growth at 1 µM (SF-295) [%] | inhibition of growth at 10 µM (COLO 205) [%] | inhibition of growth at 1 µM (SK-OV-3) [%] | inhibition of growth at 1 µM (CAKI-1) [%] | inhibition of growth at 10 µM (HT-29) [%] | inhibition of growth at 10 µM (HOP-92) [%] | inhibition of growth at 1 µM (CCRF-CEM) [%] | inhibition of growth at 1 µM (IGROV-1 [1]) [%] | inhibition of growth at 10 µM (NCI-H522) [%] | inhibition of growth at 1 µM (HL-60(TB)) [%] | inhibition of growth at 10 µM (SK-MEL-5) [%] | inhibition of growth at 10 µM (M14) [%] | inhibition of growth at 10 µM (IGROV-1 [2]) [%] | inhibition of growth at 10 µM (UACC-62) [%] | inhibition of growth at 1 µM (BT-549) [%] | inhibition of growth at 10 µM (OVCAR-3) [%] | inhibition of growth at 10 µM (MOLT-4) [%] | inhibition of growth at 1 µM (A498) [%] | inhibition of growth at 1 µM (SF-539) [%] | inhibition of growth at 1 µM (U-251) [%] | further results
1 | C#CCN(Cc1nc2cc(C(F)(F)F)ccc2nc1-c1ccccc1)c1ccc(C)cc1 | 56 | 164 | < 40 | < 40 | 99 | < 40 | < 40 | < 40 | 76 | 66 | 99 | 95 | 63 | 91 | < 40 | 125 | 88 | < 40 | < 40 | < 40 | inhibition of growth at 10 µM (SN12C): 80%; inhibition of growth at 10 µM (NCI-H322M): 62%; inhibition of growth at 1 µM (RPMI-8226): < 40%; inhibition of growth at 10 µM (SK-MEL-2): 72%; inhibition of growth at 10 µM (HCT-15): 110%; inhibition of growth at 10 µM (786-0): 70%; inhibition of growth at 10 µM (HCT-116): 79%; inhibition of growth at 1 µM (ACHN): < 40%; inhibition of growth at 1 µM (RXF 393 [3]): < 40%; inhibition of growth at 1 µM (NCI-H460 [4]): 62%; inhibition of growth at 1 µM (DU-145): < 40%
2 | CCN(Cc1nc2cc(C(F)(F)F)ccc2nc1-c1ccccc1)c1ccc(OC)c(OC)c1 | < 40 | < 40 | < 40 | 19 | 40 | 21 | < 40 | < 40 | 28 | < 40 | 17 | 17 | 13 | 24 | < 40 | 31 | 44 | 26 | < 40 | < 40 | inhibition of growth at 0.01 µM [5]: < 40%; inhibition of growth at 0.1 µM (NCI-H460 [6]): < 40%; inhibition of growth at 10 µM (SN12C): 21%; inhibition of growth at 0.1 µM (RXF 393 [7]): 43%; inhibition of growth at 0.01 µM (NCI-H460 [8]): < 40%; inhibition of growth at 10 µM (NCI-H322M): < 40%; inhibition of growth at 1 µM (RPMI-8226): < 40%; inhibition of growth at 10 µM (SK-MEL-2): 15%; inhibition of growth at 10 µM (HCT-15): 17%; inhibition of growth at 10 µM (786-0): 15%; inhibition of growth at 10 µM (HCT-116): 43%; inhibition of growth at 1 µM (ACHN): < 40%; inhibition of growth at 1 µM (RXF 393 [3]): 57%; inhibition of growth at 1 µM (NCI-H460 [4]): < 40%; inhibition of growth at 1 µM (DU-145): < 40%
